Calls of active or inactive are those of the source. No cut-off for these calls is given here.
Experiments:
[1] = molecular target: Dipeptidyl peptidase 2 (Rattus norvegicus, UniProt Q9EPB1); test: Inhibition of rat kidney DPP2 after 60 mins
Outline: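 Rat kidney DPP-2, partially purified, preincubated with compound (DMSO) for 20 min at room temperature in […] buffer pH 5.5. Reaction started with H-Lys-Ala-pNA, added at 1 mmol/L, and run 60 min at 37 °C. A405 read at start and end against substrate-only and no-compound wells. IC50 from concentration-response curves, mean with 95% CI (n = 3).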

[2] = molecular target: Dipeptidyl peptidase 8 (Homo sapiens, UniProt Q6V1X1); test: Inhibition of FLAG-tagged human DPP8 expressed in human 293F cells after 90 mins; assay type: cell-based
[3] = molecular target: Dipeptidyl peptidase 9 (Homo sapiens, UniProt Q86TI2); test: Inhibition of FLAG-tagged human DPP9 expressed in human 293F cells after 90 mins; assay type: cell-based
[4] = Half life in dog at 1 mg/kg, po; assay type: ADME, organism-based, Canis lupus familiaris; design: dose 1 mg/kg, route oral; settings: in vivo
Outline: (§1)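 Single doses to rats (n = 3) and dogs (n = 4), intravenous 0.1 mg/kg and oral 1.0 mg/kg. Plasma obtained from serial blood samples and deproteinized with acetonitrile containing an internal standard. Supernatant diluted with 0.01 mol/L ammonium acetate. Drug quantified by LC/MS/MS. Values given as mean ± deviation.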

[5] = system: Rattus norvegicus; test: Antidiabetic activity in po dosed fatty Wistar rat assessed as reduction of blood glucose excursion administered 60 mins before glucose challenge by oral glucose tolerance test; assay type: functional, organism-based
Outline: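 Female Wistar fatty rats, 13 weeks old, fasted overnight and grouped by plasma glucose and body weight (n = 6). Oral vehicle (0.5% methylcellulose) or 0.03, 0.1, 0.3 and 1 mg/kg as free base of the monohydrate. Oral glucose 1 g/kg given 1 h later. Tail-vein blood taken at 0, 10, 30 and 60 min. Plasma glucose measured enzymatically and insulin by ELISA.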

[6] = Solubility of the compound at pH 6.8 after 2 hrs; assay type: physicochemical; settings: buffer
Outline: (§2)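 Thermodynamic solubility in Japanese Pharmacopoeia 15th ed. first fluid (pH 1.2) or second fluid (pH 6.8), incubated 2 h at 37 °C. Precipitate removed by filtration and filtrate quantified by HPLC.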

[7] = Half life in rat at 1 mg/kg, po; assay type: ADME, organism-based; design: dose 1 mg/kg, route oral; settings: in vivo; outline: as §1
[8] = Metabolic stability in dog liver microsomes assessed as compound remaining at 1 uM after 20 mins relative to basal level; assay type: ADME, Canis lupus familiaris, Microsome; settings: read-out: Stability
Outline: (§3)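 Rat, dog or human hepatic microsomes ([…] final) mixed on ice with 1 μmol/L compound. Reaction started with NADPH and run 20 min at 37 °C, then stopped with ice-cold acetonitrile. Zero-time controls stopped before compound addition. Supernatant analysed by HPLC-UV. Result given as % remaining.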

[9] = Bioavailability in rat at 0.1 mg/kg, iv and 1 mg/kg, po; assay type: ADME, organism-based; settings: in vivo; outline: as §1
[10] = Metabolic stability in rat liver microsomes assessed as compound remaining at 1 uM after 20 mins relative to basal level; assay type: ADME, Microsome; settings: read-out: Stability; outline: as §3
[11] = Metabolic stability in human liver microsomes assessed as compound remaining at 1 uM after 20 mins relative to basal level; assay type: ADME, Microsome; settings: read-out: Stability; outline: as §3
[12] = Solubility of the compound at pH 1.2 after 2 hrs; assay type: physicochemical; settings: buffer; outline: as §2
[13] = organism: Canis familiaris; settings: Canis lupus familiaris; Plasma; 0.5 mg/kg
[14] = Bioavailability in dog at 0.1 mg/kg, iv and 1 mg/kg, po; assay type: ADME, organism-based, Canis lupus familiaris; settings: in vivo; outline: as §1

Sequence of Dipeptidyl peptidase 9 (Q86TI2 whole entry): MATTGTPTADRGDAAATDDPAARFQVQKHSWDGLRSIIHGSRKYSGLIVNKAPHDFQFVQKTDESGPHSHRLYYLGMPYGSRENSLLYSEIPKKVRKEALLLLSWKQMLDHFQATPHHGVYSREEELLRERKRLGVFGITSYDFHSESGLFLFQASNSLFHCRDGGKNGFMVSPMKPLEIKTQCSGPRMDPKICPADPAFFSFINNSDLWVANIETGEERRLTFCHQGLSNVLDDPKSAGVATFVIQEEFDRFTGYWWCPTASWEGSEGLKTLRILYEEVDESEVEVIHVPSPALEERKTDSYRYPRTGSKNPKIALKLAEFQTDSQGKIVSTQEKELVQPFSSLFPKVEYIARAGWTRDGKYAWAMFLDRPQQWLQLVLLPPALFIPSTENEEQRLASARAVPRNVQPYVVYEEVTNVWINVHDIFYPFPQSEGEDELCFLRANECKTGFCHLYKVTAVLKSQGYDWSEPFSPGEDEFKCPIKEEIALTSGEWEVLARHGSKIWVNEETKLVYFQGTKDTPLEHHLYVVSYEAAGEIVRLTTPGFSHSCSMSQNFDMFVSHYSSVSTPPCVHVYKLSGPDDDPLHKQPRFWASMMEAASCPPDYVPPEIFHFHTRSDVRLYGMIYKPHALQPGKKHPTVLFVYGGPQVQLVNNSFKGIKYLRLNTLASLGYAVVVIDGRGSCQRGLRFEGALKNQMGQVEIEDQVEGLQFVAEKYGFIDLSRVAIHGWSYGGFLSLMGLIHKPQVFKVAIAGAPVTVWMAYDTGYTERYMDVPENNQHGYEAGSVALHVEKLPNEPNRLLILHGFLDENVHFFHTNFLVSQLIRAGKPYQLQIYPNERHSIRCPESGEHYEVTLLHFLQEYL
Sequence of Dipeptidyl peptidase 8 (Q6V1X1 whole entry): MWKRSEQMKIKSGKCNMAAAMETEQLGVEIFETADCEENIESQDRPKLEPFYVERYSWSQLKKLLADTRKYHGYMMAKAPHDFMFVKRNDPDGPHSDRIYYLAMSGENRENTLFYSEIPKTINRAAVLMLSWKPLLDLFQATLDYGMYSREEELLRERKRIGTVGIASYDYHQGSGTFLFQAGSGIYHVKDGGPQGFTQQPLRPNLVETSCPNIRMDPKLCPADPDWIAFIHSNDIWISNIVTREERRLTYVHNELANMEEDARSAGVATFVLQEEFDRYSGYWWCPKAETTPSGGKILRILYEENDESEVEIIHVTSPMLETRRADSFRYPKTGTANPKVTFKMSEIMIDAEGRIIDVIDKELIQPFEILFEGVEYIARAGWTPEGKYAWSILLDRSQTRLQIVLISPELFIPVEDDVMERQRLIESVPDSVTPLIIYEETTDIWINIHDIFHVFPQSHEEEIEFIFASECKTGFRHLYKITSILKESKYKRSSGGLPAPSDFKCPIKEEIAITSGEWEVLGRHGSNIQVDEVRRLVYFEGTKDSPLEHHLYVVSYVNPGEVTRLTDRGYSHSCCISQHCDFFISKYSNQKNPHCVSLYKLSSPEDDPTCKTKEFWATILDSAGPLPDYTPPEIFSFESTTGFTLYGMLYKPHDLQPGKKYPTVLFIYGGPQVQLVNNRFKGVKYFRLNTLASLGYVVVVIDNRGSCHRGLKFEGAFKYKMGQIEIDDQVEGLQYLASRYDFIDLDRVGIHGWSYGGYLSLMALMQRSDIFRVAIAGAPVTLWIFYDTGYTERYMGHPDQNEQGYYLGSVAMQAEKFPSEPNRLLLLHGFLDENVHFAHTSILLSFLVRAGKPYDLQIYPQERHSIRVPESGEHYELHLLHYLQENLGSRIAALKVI
Sequence of Dipeptidyl peptidase 2 (Q9EPB1 whole entry): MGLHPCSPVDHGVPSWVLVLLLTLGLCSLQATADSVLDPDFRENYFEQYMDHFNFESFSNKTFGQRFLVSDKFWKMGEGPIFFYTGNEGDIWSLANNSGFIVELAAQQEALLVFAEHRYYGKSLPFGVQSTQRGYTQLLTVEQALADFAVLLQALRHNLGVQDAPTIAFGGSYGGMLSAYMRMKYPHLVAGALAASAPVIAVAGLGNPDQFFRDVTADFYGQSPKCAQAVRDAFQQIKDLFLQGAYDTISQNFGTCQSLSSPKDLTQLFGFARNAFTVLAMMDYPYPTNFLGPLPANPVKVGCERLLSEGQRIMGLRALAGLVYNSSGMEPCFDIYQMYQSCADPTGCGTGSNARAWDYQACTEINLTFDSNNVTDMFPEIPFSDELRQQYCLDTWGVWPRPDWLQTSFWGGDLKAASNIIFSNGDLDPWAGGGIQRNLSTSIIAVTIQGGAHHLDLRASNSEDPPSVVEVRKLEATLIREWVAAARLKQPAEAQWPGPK

Compound | IC50 [1] | IC50 [2] | further results
Cc1ccc(-c2c(CCC(=O)O)c(C)nc(CC(C)C)c2CN)cc1 | 1.1 µM | > 30 µM | IC50 [3]: > 30 µM
Cc1ccc(-c2c(CN)c(CC(C)(C)C)nc(CC(C)C)c2C(=O)O)cc1 | 1.5 µM |  | 
Cc1ccc(-c2c(CN)c(CC(C)(C)C)nc(C(C)C)c2C(=O)O)cc1 | 1.6 µM |  | 
Cc1ccc(-c2c(CN)c(CC(C)C)nc(C)c2C(=O)O)cc1 | 5.6 µM |  | 
CCc1nc(CC(C)(C)C)c(CN)c(-c2ccc(C)cc2)c1C(=O)O | 4 µM |  | 
Cc1ccc(-c2c(CN)c(CC(C)(C)C)nc(Cc3ccccc3)c2C(=O)O)cc1 | 0.25 µM |  | 
Cc1ccc(-c2c(CC(=O)O)c(C)nc(CC(C)C)c2CN)cc1 | 50 µM | > 30 µM | IC50 [3]: > 30 µM
Cc1ccc(-c2c(CC(=O)O)c(C)nc(CC(C)(C)C)c2CN)cc1 |  | > 100 µM | IC50 [3]: > 100 µM

More lines, main results first:

IC50 [1] | IC50 [2] | Compound | further results
2 µM |  | CCCc1nc(CC(C)(C)C)c(CN)c(-c2ccc(C)cc2)c1C(=O)O | 
11 µM |  | CCCCc1nc(C)c(C(=O)O)c(-c2ccc(C)cc2)c1CN | 
10 µM |  | Cc1ccc(-c2c(CN)c(CC(C)(C)C)nc(C)c2C(=O)O)cc1 | 
> 100 µM | > 100 µM | CCc1nc(CC(C)(C)C)c(CN)c(-c2ccc(C)cc2)c1CC(=O)O.O | half-life [4]: 4.97 h; Activity [5]: Dose-dependent effect; solubility at 2 h [6]: 930 µg/mL; half-life [7]: 5.74 h; remaining at 20 min, 1 µM [8]: 96.8%; bioavailability [9]: 53.3%; remaining at 20 min, 1 µM [10]: 100%; remaining at 20 min, 1 µM [11]: 100%; solubility at 2 h [12]: > 1000 µg/mL; inhibition [13]: Active; bioavailability [14]: 88%

Reference: ChEMBL document CHEMBL1671814, “Discovery of a 3-pyridylacetic acid derivative (TAK-100) as a potent, selective and orally active dipeptidyl peptidase IV (DPP-4) inhibitor” (J Med Chem, 2011)
